Many of the other results were omitted from the sample, so hits are more common in it than they were.
A1 inh: inhibitors of the anti-apoptotic protein A1, read as caspase activation. 330,000 compounds, 0.066% hits. caspase activation, % (no concentration beside the values). MEF A1-2A-BIM cells, Caspase-Glo 3/7 luminescence, 3 h; percent of clofoctol response, vehicle zero;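 active = over half of replicate activation scores above 10%, or exactly half above 10 with the replicate mean above 10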
UPR XBP1 act: adaptive UPR (XBP1) activation; CHO-XBP1 luciferase reporter, IRE1-XBP1 UPR activation, luminescence; percent of tunicamycin response, DMSO as zero; activation, % at 20 µM; 330,000 compounds, 0.33% hits; AID 463104;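 active = versus positive control, 20 µM dose yields 30% or more activation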;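 also: 100% = tunicamycin at 10 µg/mL and 0% = DMSO only wells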
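Material: CHO cell line with stable XBP1 luciferase reporter; buffer or medium: F12 medium containing 10% fetal bovine serum; compound: single point, 20 µM final compound, 1% DMSO; incubation: 6 h treatment, 37 °C; measured by: glow luminescence from Steady-Glo reagent; evaluation: activation, % of tunicamycin; control set: tunicamycin high, DMSO low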
CHOP UPR activ: apoptotic UPR (CHOP) activation; CHO-CHOP luciferase reporter, luminescence; percent of tunicamycin response over DMSO baseline; activation, % at 10 µM; 330,000 compounds, 0.34% hits; AID 449763;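 active = at 10 µM dose, activation of 40% or more, normalized to positive control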;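 also: 100% = tunicamycin at 10 µg/mL and 0% = DMSO alone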
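measured by = luciferase luminescence | assay system = CHO-CHOP cells, stable luciferase reporter of PERK-eIF2a-CHOP signalling | amount = 500 reporter cells seeded per well | timing = 6 h compound exposure at 37 °C after overnight seeding | controls = positive tunicamycin 10 µg/mL, negative DMSO alone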
CHOP inh: inhibitors of CHOP induction in ER stress response; CHO-K1 CHOP-promoter luciferase, tunicamycin-induced, 15-18 h; inhibition, % at 10 µM; 220,000 compounds, 3.8% hits;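 active = compounds that reduced the stress-induced luciferase reporter signal by more than about 70% of percent inhibition, limit read from the data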;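 also: 0% = tunicamycin plus vehicle and 100% = wells without tunicamycin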
Active calls of the source: *.

For O=C(CSc1nnc(-c2ccc(Br)cc2)o1)Nc1cccc(C(=O)O)c1 the results were A1 inh -0.2, UPR XBP1 act -7.0 and CHOP UPR activ -1.6.
COc1ccc(NC(=O)Oc2ccccc2)cc1Cl was read as A1 inh 0.1, UPR XBP1 act 0.1 and CHOP UPR activ -0.7.
For CC(=O)Oc1c(Cl)cc(Cl)cc1/C=C/c1ccc2ccccc2n1 the results were A1 inh 1.5, UPR XBP1 act 4.8, CHOP UPR activ 3.4 and CHOP inh 16.9.
Screening CCOc1cc(/C=C2/C(=N)N3OC(C)=CC3=NC2=O)ccc1OCCOc1ccccc1 returned A1 inh 0.2, UPR XBP1 act 3.9, CHOP UPR activ -2.7 and CHOP inh 91.7*.
CCOC(=O)C1=C(N)Oc2cc(O)ccc2C1c1ccc([N+](=O)[O-])cc1 (stereo not drawn) was read as A1 inh 0.5, UPR XBP1 act -2.2, CHOP UPR activ 0.4 and CHOP inh 94.3*.
`CCN(CC)c1cccc(OC2=NS(=O)(=O)c3ccccc32)c1` gave A1 inh -0.5, UPR XBP1 act -0.3, CHOP UPR activ -3.1 and CHOP inh 81.2*.
For C(=C\c1ccc2ccccc2n1)/c1ccccc1 the results were A1 inh -8.0, UPR XBP1 act -7.9, CHOP UPR activ -5.0 and CHOP inh 70.8*.
CCOC(=O)c1c(C)[nH]c(C(=O)OCC(=O)Nc2ccc(OCC)cc2)c1C was read as A1 inh 0.2, UPR XBP1 act -1.8, CHOP UPR activ 5.2 and CHOP inh 19.5.
For COC(=O)c1cc(NC(=O)c2c(Cl)nc3sccn23)cc(C(=O)OC)c1 the results were A1 inh 1.3, UPR XBP1 act 19.2, CHOP UPR activ -0.9 and CHOP inh 76.0*.
Cc1ccc(NC(=O)CN(Cc2ccco2)Cc2ccccc2O)cc1C was read as A1 inh -0.2, UPR XBP1 act 4.3 and CHOP UPR activ 4.5.
For CN(C)c1ccc(/C=N/NC(=O)CN2CCN(c3ccc(F)cc3)CC2)cc1 the results were A1 inh 1.3, UPR XBP1 act 2.4, CHOP UPR activ 4.3 and CHOP inh 82.0*.
Screening Cc1ccc(C(=O)NNS(=O)(=O)c2ccc(F)cc2)cc1 returned A1 inh -0.3, UPR XBP1 act -2.0 and CHOP UPR activ 0.9.
Screening Nc1cc(S(=O)(=O)Nc2ccccc2Cl)ccc1N1CCCCC1 returned A1 inh 0.2, UPR XBP1 act -0.3 and CHOP UPR activ 9.1.
For O=C(Cn1cnc2sc(-c3ccccc3)cc2c1=O)NCCc1ccccc1 the results were A1 inh 0.6, UPR XBP1 act -0.5, CHOP UPR activ -1.2 and CHOP inh 73.2*.
`Cc1cccc(C)c1OC(=O)CSc1nnc(-c2ccccc2O)o1` gave A1 inh -0.7, UPR XBP1 act -0.6, CHOP UPR activ -0.5 and CHOP inh 91.6*.
Screening NC(=O)c1nsc(C(=O)N(c2ccc(F)cc2)C(C(=O)NCC2CCCO2)c2c[nH]c3ccccc23)c1N (stereo not drawn) returned A1 inh -1.2, UPR XBP1 act 0.8 and CHOP UPR activ 0.6.
Screening Cc1cccc2sc(NC(=O)C3CCN(S(=O)(=O)c4cc([N+](=O)[O-])ccc4Cl)CC3)nc12 returned A1 inh -1.1, UPR XBP1 act 0.1, CHOP UPR activ 9.1 and CHOP inh 70.5*.
For CNC(=O)CCc1nc(-c2ccc(C(C)(C)C)cc2)no1 the results were A1 inh 0.7, UPR XBP1 act -7.1, CHOP UPR activ -9.1 and CHOP inh 93.5*.
Screening Cc1cc2nnc(SCC(=O)NC3CCCCC3)n2c(N)n1 returned A1 inh 0.0, UPR XBP1 act -1.4 and CHOP UPR activ 0.0.
For COc1ccc(N=Cc2c(O)n(-c3ccc(OC)cc3)c(=O)c3ccccc23)cc1 the results were A1 inh inconclusive, UPR XBP1 act 19.6, CHOP UPR activ 1.9 and CHOP inh 72.4*.
Screening N#CCC(=O)Nc1ccc(C(=O)NCc2cccc(Cl)c2)cc1 returned A1 inh 0.5, UPR XBP1 act -0.7, CHOP UPR activ 1.6 and CHOP inh -17.7.
`O=C(Nc1cccc(Cl)c1)c1cc(S(=O)(=O)NCCc2ccc(Cl)cc2)ccc1F` gave A1 inh 0.0, UPR XBP1 act -4.3, CHOP UPR activ -0.1 and CHOP inh 50.7.
Screening O=C(CSc1nc2c(cnn2-c2ccccc2)c(=O)[nH]1)c1ccc(Cl)cc1 returned A1 inh 0.1, UPR XBP1 act -2.3, CHOP UPR activ -0.9 and CHOP inh 91.5*.

Screening data as filed in PubChem.
